According to ChEMBL document CHEMBL4619801, “Discovery of Phthalazinone Derivatives as Novel Hepatitis B Virus Capsid Inhibitors” (J Med Chem, 2020):
Active and inactive are the calls of the source. The rule behind the calls is not given here.

What was measured:
[1] = Cytotoxicity in human HepG2.2.15 cells assessed as reduction in cell viability incubated for 8 days by MTT assay; type: cell-based, HepG2 2.2.15
Outline: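 This was run in the same 8-day HepG2.2.15 cultures. After the medium was removed, MTT was added (final 2.5 mg/mL) for 1 h at 37 °C. Cells were lysed in 10% SDS/50% DMF, pH 7.2, and OD was read at 570 nm to give % cell death. CC50 was averaged with SD from at least two independent determinations.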

Hepatitis B virus [2] = test: Antiviral activity against HBV infected in human HepG2.2.15 cells assessed as reduction in cytoplasmic HBV-DNA replication incubated for 8 days by real-time PCR analysis; type: functional, organism-based
mouse (Mus musculus) [3] = test: AUC (0 to infinity) in mouse at 2 mg/kg, iv dosed as single administration; details: in vivo
mouse (Mus musculus) [4] = test: Tmax in mouse at 2 mg/kg, iv dosed as single administration; details: in vivo
mouse (Mus musculus) [5] = test: Observed volume of distribution at steady state in mouse at 2 mg/kg, iv dosed as single administration; details: in vivo, read-out: Vdss
mouse (Mus musculus) [6] = test: AUC (0 to infinity) in mouse at 20 mg/kg, po dosed as single administration; details: in vivo
Hepatitis B virus [7] = test: Antiviral activity against HBV infected in human HepG2.2.15 cells assessed as reduction in capsid formation; type: functional, organism-based; details: HepG2 2.2.15
Hepatitis B virus [8] = test: Antiviral activity against HBV infected in human HepG2.2.15 cells assessed as reduction in capsid associated DNAs at 0.1 uM by agarose gel electrophoresis method; type: functional, organism-based; details: HepG2 2.2.15
Outline: (§1)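 HepG2.2.15 cells treated at indicated concentrations for 8 days. Intracellular capsids resolved on 1.8% native agarose gel; capsid mobility compared with untreated cells, and capsid-associated HBV DNA detected in situ.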

Hepatitis B virus [9] = test: Antiviral activity against HBV infected in human HepG2.2.15 cells assessed as reduction in cytoplasmic HBV-DNA replication at cytotoxic CC50 level incubated for 8 days by real-time PCR analysis; type: functional, organism-based; details: HepG2 2.2.15
Hepatitis B virus [10] = test: Antiviral activity against HBV infected in human HepG2.2.15 cells assessed as reduction in single-stranded form of viral DNA at 0.06 to 1 uM incubated for 8 days by Southern blotting analysis; type: functional, organism-based; details: HepG2 2.2.15
Outline: (§2)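 HepG2.2.15 cells grown in 12-well plates were treated at the indicated concentrations for 8 days. HBV DNA was extracted from intracellular capsids and detected by Southern blot hybridization with a DIG-labeled HBV genomic fragment probe. Relaxed circular (rc) and single-stranded (ss) replication intermediates were read from the blot.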

Hepatitis B virus [11] = test: Antiviral activity against HBV infected in human HepG2.2.15 cells assessed as reduction in relaxed circular form of viral DNA at 0.06 to 1 uM incubated for 8 days by Southern blotting analysis; type: functional, organism-based; details: HepG2 2.2.15; outline: as §2
mouse (Mus musculus) [12] = test: Observed clearance in mouse at 2 mg/kg, iv dosed as single administration; details: in vivo
mouse (Mus musculus) [13] = test: Half life in mouse at 2 mg/kg, iv dosed as single administration; details: in vivo
Hepatitis B virus [14] = test: Antiviral activity against HBV infected in human HepG2.2.15 cells assessed as reduction in capsid associated DNAs at 5 uM by agarose gel electrophoresis method; type: functional, organism-based; details: HepG2 2.2.15; outline: as §1
[15] = Drug level in CD1 mouse liver at 20 mg/kg, po dosed as single administration measured after 24 hrs; type: ADME, organism-based; details: in vivo
Outline: (§3)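 ICR (CD-1) mice were dosed orally at 20 mg/kg. At set times (1, 3, 8 and 24 h), blood was taken from the heart and portal vein under isoflurane anesthesia and spun to plasma. Livers were removed after portal vein perfusion, rinsed in saline, weighed and homogenized in saline (5 mL/g). Samples were analysed by UPLC–MS/MS in positive electrospray mode.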

[16] = Drug level in CD1 mouse liver at 20 mg/kg, po dosed as single administration measured after 1 to 8 hrs; type: ADME, organism-based; details: in vivo; outline: as §3
[17] = Ratio of drug level in liver to plasma of CD1 mouse at 20 mg/kg, po dosed as single administration measured after 8 hrs; type: ADME, organism-based; outline: as §3
[18] = Drug level in CD1 mouse liver at 20 mg/kg, po dosed as single administration measured after 8 hrs; type: ADME, organism-based; details: read-out: Drug uptake; outline: as §3
Hepatitis B virus [19] = test: Antiviral activity against HBV infected in human HepG2.2.15 cells assessed as reduction in capsid associated DNAs at 0.13 to 1 uM by agarose gel electrophoresis method; type: functional, organism-based; details: HepG2 2.2.15; outline: as §1
Hepatitis B virus [20] = test: Antiviral activity against HBV infected in human HepG2.2.15 cells assessed as increase in faster-migrating capsids levels at 0.13 to 1 uM by agarose gel electrophoresis method; type: functional, organism-based; details: HepG2 2.2.15; outline: as §1
Hepatitis B virus [21] = test: Antiviral activity against HBV in AAV8-HBV-transduced Balb/c mouse assessed as reduction in HBV DNA level in plasma at 100 mg/kg, po BID for 4 weeks relative to control; type: functional, organism-based
Outline: (§4)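 Male Balb/c mice (6−8 weeks, SPF) given one iv tail-vein injection of recombinant AAV carrying HBV 1.1 genome (10¹¹ viral genome equivalents); after 5 weeks, stably viremic mice dosed orally for 4 weeks. […] Weekly blood sampling; plasma HBV DNA by real-time PCR; Dunnett's test versus vehicle.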

Hepatitis B virus [22] = test: Antiviral activity against HBV in AAV8-HBV-transduced Balb/c mouse assessed as reduction in HBV DNA level in plasma at 50 to 150 mg/kg, po BID for 4 weeks; type: functional, organism-based; outline: as §4
Hepatitis B virus [23] = test: Antiviral activity against HBV in AAV8-HBV-transduced Balb/c mouse assessed as reduction in HBV DNA level in plasma at 150 mg/kg, po BID for 4 weeks relative to control; type: functional; outline: as §4
Hepatitis B virus [24] = test: Antiviral activity against HBV infected in human HepG2.2.15 cells assessed as reduction in capsid associated DNAs at 1 uM by agarose gel electrophoresis method; type: functional, organism-based; details: HepG2 2.2.15; outline: as §1

| Structure (SMILES) | CC50 at 192 h [1] [nM] | IC50 (Hepatitis B virus [2]; HepG2 2.2.15, 192 h) [nM] | IC90 (Hepatitis B virus [2]; HepG2 2.2.15, 192 h) [nM] | also measured |
| --- | --- | --- | --- | --- |
| Cn1cc(-c2ccc(F)nc2F)nc(Cc2ccc(Cl)cc2)c1=O | > 100000 | 1890 |  |  |
| Cc1c(-c2ccc(F)nc2F)nn(Cc2ccc(Cl)cc2)c(=O)c1C | 52900 | 1220 |  |  |
| N#Cc1ccc(Cn2nc(-c3cc(Cl)c(NC[C@@H](O)CO)nc3F)c3ccccc3c2=O)cc1 | > 100000 | 8 | 240 |  |
| N#Cc1ccc(Cn2nc(-c3cc(Cl)c(NCCO)nc3F)c3ccccc3c2=O)cc1 | 32100 | 28 | 230 | AUC (mouse (Mus musculus) [3]): 735 ng·h/mL; Tmax (mouse (Mus musculus) [4]): 0.25 h; Vd (mouse (Mus musculus) [5]): 5.44 L/kg; AUC(0-inf) (mouse (Mus musculus) [6]): 171 ng·h/mL |
| C=C1[C@H](CO)[C@@H](O)C[C@@H]1n1cnc2c(=O)[nH]c(N)nc21 |  |  |  | Activity (Hepatitis B virus [7]): inactive; Activity (Hepatitis B virus [8]): Active |
| COC(=O)c1cc(-c2ccc(F)nc2F)nn(Cc2ccc(Cl)cc2)c1=O | > 100000 |  |  | Activity (Hepatitis B virus [9]): inactive |
| CNc1ccc(-c2nn(Cc3ccc(C#N)cc3)c(=O)c3ccccc23)c(F)n1 | > 100000 | 540 | > 10000 |  |
| CC(=O)Nc1ccc(-c2nn(Cc3ccc(C#N)cc3)c(=O)c3ccccc23)c(F)n1 | > 100000 |  |  | IC90 (Hepatitis B virus [2]; HepG2 2.2.15): inactive; Activity (Hepatitis B virus [9]): inactive |
| COCCNc1nc(F)c(-c2nn(Cc3ccc(C#N)cc3)c(=O)c3ccccc23)cc1Cl | > 100000 | 38 | 350 | AUC(0-inf) (mouse (Mus musculus) [3]): 3070 ng·h/mL; Activity (Hepatitis B virus [10]): Dose-dependent effect; Activity (Hepatitis B virus [11]): Dose-dependent effect; Vd (mouse (Mus musculus) [5]): 3.09 L/kg; clearance (mouse (Mus musculus) [12]): 11.1 mL/min/kg; AUC(0-inf) (mouse (Mus musculus) [6]): 850 ng·h/mL; half-life (mouse (Mus musculus) [13]): 3.09 h |
| COc1ccccc1/C(Br)=C(/NC(=O)c1ccc([N+](=O)[O-])cc1)C(=O)N1CCCCC1 | > 20000 | 870 |  | Activity (Hepatitis B virus [14]): Active |
| CN(C)CCNc1nc(F)c(-c2nn(Cc3ccc(C#N)cc3)c(=O)c3ccccc23)cc1Cl | 9760 | 260 | 870 |  |
| O=c1c2ccccc2c(-c2ccc(F)nc2F)nn1Cc1ccc(Cl)cc1 | 36700 | 300 |  |  |
| O=c1c(C2CC2)cc(-c2ccc(F)nc2F)nn1Cc1ccc(Cl)cc1 | 39800 | 35100 |  |  |
| COC(=O)CCNc1nc(F)c(-c2nn(Cc3ccc(C#N)cc3)c(=O)c3ccccc23)cc1Cl | > 100000 | 210 | 1140 |  |
| O=c1c(CO)cc(-c2ccc(F)nc2F)nn1Cc1ccc(Cl)cc1 | > 100000 | 170 |  |  |
| N#Cc1ccc(Cn2nc(-c3ccc(F)nc3F)c3ccccc3c2=O)cc1 | > 100000 | 120 |  | Activity (Hepatitis B virus [10]): Dose-dependent effect; Activity (Hepatitis B virus [11]): Dose-dependent effect; Drug uptake [15]: Not Active; Drug uptake [16]: Active |

| Structure (SMILES) | CC50 at 192 h [1] [nM] | IC50 (Hepatitis B virus [2]; HepG2 2.2.15, 192 h) [nM] | IC90 (Hepatitis B virus [2]; HepG2 2.2.15, 192 h) [nM] | also measured |
| --- | --- | --- | --- | --- |
| COCCNc1ccc(-c2nn(Cc3ccc(C#N)cc3)c(=O)c3ccccc23)c(F)n1 | > 100000 | 430 | > 10000 |  |
| O=C(O)c1cc(-c2ccc(F)nc2F)nn(Cc2ccc(Cl)cc2)c1=O | > 100000 |  |  | Activity (Hepatitis B virus [9]): inactive |
| N#Cc1ccc(Cn2nc(-c3ccc(N)nc3F)c3ccccc3c2=O)cc1 | > 100000 | 800 | > 10000 |  |
| O=c1c2c(c(-c3ccc(F)nc3F)nn1Cc1ccc(Cl)cc1)CCCC2 | 31000 | 1450 |  |  |
| N#Cc1ccc(Cn2nc(-c3cc(Cl)c(NCC(O)CO)nc3F)c3ccccc3c2=O)cc1 (configuration not stated) | > 100000 | 14 | 390 | AUC(0-inf) (mouse (Mus musculus) [3]): 8250 ng·h/mL; Kp at 8 h [17]: 4; Activity (Hepatitis B virus [10]): Dose-dependent effect; Activity (Hepatitis B virus [11]): Dose-dependent effect; concentration at 8 h [18]: 5950 ng/g; Activity (Hepatitis B virus [19]): Dose-dependent effect; Activity (Hepatitis B virus [20]): Active; Vd (mouse (Mus musculus) [5]): 0.766 L/kg; clearance (mouse (Mus musculus) [12]): 4.1 mL/min/kg; Activity (Hepatitis B virus [21]): Active; AUC(0-inf) (mouse (Mus musculus) [6]): 49800 ng·h/mL; Activity (Hepatitis B virus [22]): Dose-dependent effect; log(activity) (Hepatitis B virus [23]): 2.67; half-life (mouse (Mus musculus) [13]): 2.52 h |
| Cc1cc(-c2ccc(F)nc2F)cn(Cc2ccc(Cl)cc2)c1=O | 90800 | 5450 |  |  |
| N#Cc1ccc(Cn2nc(-c3cc(Cl)c(NCCC(=O)O)nc3F)c3ccccc3c2=O)cc1 | > 100000 | 260 | 4020 |  |
| CN(C)c1ccc(-c2nn(Cc3ccc(C#N)cc3)c(=O)c3ccccc23)c(F)n1 | 79200 | 530 | > 10000 |  |
| N#Cc1ccc(Cn2nc(-c3cc(Cl)c(NC[C@H](O)CO)nc3F)c3ccccc3c2=O)cc1 | > 100000 | 22 | 1010 |  |
| Cc1nc(-c2ccc(F)nc2F)cn(Cc2ccc(Cl)cc2)c1=O | > 100000 |  |  | Activity (Hepatitis B virus [9]): inactive |
| COc1cc(-c2ccc(F)nc2F)nn(Cc2ccc(Cl)cc2)c1=O | 92200 |  |  | Activity (Hepatitis B virus [9]): inactive |
| Cc1ccc(-c2nn(Cc3ccc(C#N)cc3)c(=O)c3ccccc23)c(F)n1 | > 100000 | 820 | > 10000 |  |
| CCOc1ccc(-c2nn(Cc3ccc(C#N)cc3)c(=O)c3ccccc23)c(F)n1 | > 100000 | 2110 | > 10000 |  |
| COC(=O)C1=C(C)NC(c2ncc(F)cc2F)=N[C@H]1c1ccc(F)cc1Cl |  | 42 |  | Activity (Hepatitis B virus [24]): Active |
| CC(C)c1cc(-c2ccc(F)nc2F)nn(Cc2ccc(Cl)cc2)c1=O | 56700 | 11300 |  |  |
